From ChEMBL document CHEMBL4020803, “Structure-based identification of inhibitors targeting obstruction of the HIVgp41 N-heptad repeat trimer” (Bioorg Med Chem Lett, 2017)
Calls of active or inactive are those of the source. The calls are words filed in the database; no cut-off is given here.

Legend:
[1] = tested on: Human immunodeficiency virus 1; test: Antiviral activity against HIV1 assessed as inhibition of viral entry into human TZM-bl cells at 25 uM preincubated with cells for 1 hr followed by inoculation with 1 hr compound pretreated virus measured 48 hrs post compound wash out by luciferase reporter gene assay relative to control; type: functional; conditions: for inhibition at 25 µM: Human immunodeficiency virus 1, TZM-bl
How it was run: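 HIV-1 made by PEI co-transfection of pNL4-3.HSA.R-E- and pHXB2-env; titer set by X-Gal staining on TZM-bl. TZM-bl seeded 10^4/well a day ahead, pretreated 1 h at 37 °C with 25 μM compound, DMSO or 1 μM C34. Virus (MOI 0.1) preincubated 1 h with the same treatment, added, spinoculated 1,000 × g 1 h RT, 1 h 37 °C, washed, luciferase read at 48 h, normalized.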

TZM = test: Cytotoxicity against human TZM-bl cells assessed as decrease in cell viability at 25 uM after 6 hrs; type: cell-based
How it was run: (§1)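 Viability measured in the same wells as the fusion read-out, using the combined luciferase/cell-viability kit. TZM-bl and HL2/3 cells were pretreated with 25 μM compound, DMSO or 1 μM C34, then co-cultured 6 h at 37 °C, 5% CO2. Duplicate wells per compound.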

[2] = tested on: Human immunodeficiency virus 1; test: Antiviral activity against VSV-G pseudotyped HIV1 assessed as inhibition of virus entry by cell-based assay; type: functional
How it was run: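 VSV-G-pseudotyped HIV-1 (pNL4-3.HSA.R-E- plus pCMV-VSV-G, made by PEI transfection), tested at 25 μM. TZM-bl cells (10^4/well) and MOI 0.1 virus were each pretreated 1 h at 37 °C. Compound medium was replaced with the treated virus, then spinoculation at 1,000 × g for 1 h at room temperature and 1 h at 37 °C. Cells were washed, grown 48 h drug-free, and read by luciferase. Bafilomycin A1 control.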

[3] = Cytotoxicity against human HL2/3 cells assessed as decrease in cell viability at 25 uM after 6 hrs; type: cell-based; conditions: hl2/3, 6 h; how it was run: as §1
[4] = tested on: Human immunodeficiency virus 1; test: Inhibition of HIV1 gp41-induced cell-cell fusion between viral protein expressing human HL2/3 cells and TZM-bl target cells at 25 uM preincubated with cells followed by co-incubation for 6 hrs by luciferase reporter gene assay relative to control
How it was run: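 TZM-bl receptor cells seeded a day ahead, then TZM-bl and HL2/3 effector cells pretreated with 25 μM compound (DMSO stock diluted in complete medium), DMSO alone (maximum signal) or 1 μM C34 (maximum inhibition); cells co-incubated 6 h at 37 °C, 5% CO2. Fusion read by luciferase in a combined luciferase/viability kit; signal normalized to controls. Duplicate wells per compound.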

With `COc1ccc(-c2cc(C(=O)NCc3ccc(Cl)cc3)n[nH]2)cc1S(=O)(=O)N1CCOCC1` the inhibition [1] was “inactive”.
In the case of `CCn1c(SCC(=O)N/N=C/c2cccc(Oc3ccccc3)c2)nnc1-c1ccc(OC)cc1`, the inhibition [1] is reported as “inactive”.
With `Cn1c(SCC(=O)N/N=C/c2cc(Br)cc(Br)c2O)nc2ccccc21` the Activity (TZM) was “Non-Toxic”, the inhibition [2] was “inactive” and the inhibition at 25 µM [1] was over 50%. For the same compound, the Activity [3] was “Non-Toxic” and the inhibition [4] was over 50%.
For `Cc1ccc(CNC(=O)c2oc3ccc(S(=O)(=O)N4CCC5(CC4)OCCO5)cc3c2C)cc1`, the Activity (TZM) was “Non-Toxic”, the inhibition [2] was “inactive” and the inhibition at 25 µM [1] was over 50%. The Activity [3] was “Non-Toxic” and the inhibition [4] was over 50%.
